We go through two compounds from ChEMBL document CHEMBL1126566, “Studies on analogues of classical antifolates bearing the naphthoyl group in place of benzoyl in the side chain” (J Med Chem, 1993).

Broadly, the T/C is the ratio of treated to control. Usually IC50 stands for the concentration that inhibits the measured activity by half. As a reminder, the Km is the concentration of substrate that gives half-maximal velocity. Usually Ki stands for the dissociation constant of the complex between target and ligand, obtained from inhibition or displacement. The inhibition is the percentage by which the read-out fell short of the control.

Data set [1] concerns Mus musculus. As to the kind of experiment: Antitumor activity against E0771 mammary adenocarcinoma in mice at 6 mg/kg(5 days) was determined and […] at day 10 was reported. The class given is functional. The gist of the method: (§1)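 E0771 mammary adenocarcinoma implanted in mice, five mice per group. Treatment was given daily for 5 days, starting day 3 after implantation. Tumor volume was calculated as 4/3πr³ and averaged on days 7, 10 and 14. T/C (%) is the treated/control tumor volume. Toxic deaths were recorded.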

Data set [2] deals with L1210. As to the kind of experiment: Tested for the ability to inhibit growth in vitro against L1210. Conditions: Mus musculus. The class given is functional, cell-based.
For data set [3], the system named is Mus musculus. As to the kind of experiment: Antitumor activity against E0771 mammary adenocarcinoma in mice at 6 mg/kg(5 days) was determined and […] at day 7 was reported. The class given is functional. An outline of the steps: as §1
Data set [4] concerns Mus musculus. As to the kind of experiment: Antitumor activity against E0771 mammary adenocarcinoma in mice at 30 mg/kg(5 days) was determined and tumor volume at day 14 was reported. The class given is functional.
Data set [5] relates to Mus musculus. As to the kind of experiment: Antitumor activity against E0771 mammary adenocarcinoma in mice at 3 mg/kg(5 days) was determined and […] at day 10 was reported. It counts as functional. An outline of the steps:
as §1

In data set [6] the test system is Folyl-polyglutamate synthase. As to the kind of experiment: Michaelis-Menten constant was determined against CCRF-CEM Folyl-polyglutamate synthase. Conditions: human, folylpolyglutamate synthase from CCRF-CEM cells. It counts as ADME. The gist of the method:
(§2)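 FPGS from CCRF-CEM cells: freeze-thawed lysates fractionated by (NH₄)₂SO₄ (0–40% saturation pellet) and gel sieving, stored at –90 °C in 20% glycerol, free of detectable γ-glutamyl hydrolase. Product was separated on DEAE-cellulose minicolumns. Run in duplicate or triplicate, and each experiment was repeated at least once.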

For data set [7], the system named is Mus musculus. As to the kind of experiment: Antitumor activity against E0771 mammary adenocarcinoma in mice at 3 mg/kg(5 days) was determined and […] at day 7 was reported. The class given is functional. An outline of the steps:
as §1

The test system of data set [8] is Mus musculus. As to the kind of experiment: Antitumor activity against E0771 mammary adenocarcinoma in mice at 3 mg/kg(5 days) was determined and tumor volume at day 10 was reported. The class given is functional. An outline of the steps:
(§3)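 Mice bearing implanted E0771 mammary adenocarcinoma, five per test group. Dosing was daily for 5 days, starting on day 3 after implantation. Tumor volume (mm³) was calculated as 4/3πr³ and is also expressed as treated/control (%).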

Data set [9] concerns Mus musculus. As to the kind of experiment: Antitumor activity against E0771 mammary adenocarcinoma in mice at 3 mg/kg(5 days) was determined and tumor volume at day 7 was reported. It counts as functional. The gist of the method:
as §3

Data set [10] relates to Mus musculus. As to the kind of experiment: Antitumor activity against E0771 mammary adenocarcinoma in mice at 6 mg/kg(5 days) was determined and tumor volume at day 10 was reported. The class given is functional. An outline of the steps:
as §3

Data set [11] has as its system Mus musculus. As to the kind of experiment: Antitumor activity against E0771 mammary adenocarcinoma in mice at 100 mg/kg(5 days) was determined and […] at day 14 was reported. It counts as functional.
Data set [12] concerns Mus musculus. As to the kind of experiment: Antitumor activity against E0771 mammary adenocarcinoma in mice at 6 mg/kg(5 days) was determined and tumor volume at day 7 was reported. It counts as functional. The gist of the method:
as §3

Data set [13] relates to L1210. As to the kind of experiment: Tested for transport into L1210 cells measured as cell influx. It counts as functional, cell-based, Mus musculus.
The test system of another data set is HL-60. As to the kind of experiment: Tested for the ability to inhibit growth in vitro against HL60. The note with it: Homo sapiens. It counts as functional, cell-based.
Data set [14] deals with Mus musculus. As to the kind of experiment: Antitumor activity against E0771 mammary adenocarcinoma in mice at 30 mg/kg(5 days) was determined and […] at day 14 was reported. It counts as functional.
Data set [15] deals with Mus musculus. As to the kind of experiment: Antitumor activity against E0771 mammary adenocarcinoma in mice at 100 mg/kg(5 days) was determined and tumor volume at day 14 was reported. The class given is functional. The gist of the method:
as §3

Data set [16] has as its system CCRF S-180. As to the kind of experiment: Tested for the ability to inhibit growth in vitro against S180 cells. Conditions: Mus musculus. It counts as functional, cell-based.
The target of data set [17] is T1, Folylpolyglutamate synthase, mitochondrial (Mus musculus) (UniProt P48760).
T1 sequence (whole entry): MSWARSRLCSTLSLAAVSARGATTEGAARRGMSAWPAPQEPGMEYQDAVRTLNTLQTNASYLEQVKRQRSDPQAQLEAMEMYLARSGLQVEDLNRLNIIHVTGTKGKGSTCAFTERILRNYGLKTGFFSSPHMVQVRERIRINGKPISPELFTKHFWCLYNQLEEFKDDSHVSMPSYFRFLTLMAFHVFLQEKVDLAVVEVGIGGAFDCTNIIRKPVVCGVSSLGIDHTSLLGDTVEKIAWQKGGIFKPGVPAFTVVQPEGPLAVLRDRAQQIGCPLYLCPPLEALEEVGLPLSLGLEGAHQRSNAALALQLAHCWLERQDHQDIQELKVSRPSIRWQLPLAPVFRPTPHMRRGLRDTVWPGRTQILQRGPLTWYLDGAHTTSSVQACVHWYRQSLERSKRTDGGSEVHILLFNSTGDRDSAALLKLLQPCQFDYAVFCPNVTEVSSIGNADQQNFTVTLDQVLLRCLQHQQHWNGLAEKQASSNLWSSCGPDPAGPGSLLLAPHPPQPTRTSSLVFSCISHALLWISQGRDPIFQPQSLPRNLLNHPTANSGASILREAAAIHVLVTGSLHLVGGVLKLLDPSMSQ
As to the kind of experiment: Specific activity of L1210 Folyl-polyglutamate synthase. An outline of the steps:
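FPGS from L1210 cells was assayed by [³H]glutamate ligation, like the human enzyme assay. Each folate substrate was at 100 μM, and only specific activity was measured.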

Data set [18] has as its system Mus musculus. As to the kind of experiment: Antitumor activity against E0771 mammary adenocarcinoma in mice at 24 mg/kg(5 days) was determined and tumor volume at day 10 was reported. It counts as functional. The gist of the method:
as §3

The target of another data set is T2, Dihydrofolate reductase (Mus musculus, UniProt P00375).
T2 sequence (P00375 whole entry): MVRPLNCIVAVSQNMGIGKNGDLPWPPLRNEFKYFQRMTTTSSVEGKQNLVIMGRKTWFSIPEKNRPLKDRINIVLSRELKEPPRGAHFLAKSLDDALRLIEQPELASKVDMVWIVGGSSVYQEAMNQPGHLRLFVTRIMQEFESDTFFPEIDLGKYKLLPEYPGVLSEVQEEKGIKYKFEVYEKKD
As to the kind of experiment: Inhibitory activity of Dihydrofolate reductase in L1210 cells. It counts as cell-based.

Data set [19] has as its system Mus musculus. As to the kind of experiment: Antitumor activity against E0771 mammary adenocarcinoma in mice at 24 mg/kg(5 days) was determined and […] at day 14 was reported. It counts as functional.
Data set [20] concerns Mus musculus. As to the kind of experiment: Antitumor activity against E0771 mammary adenocarcinoma in mice at 12 mg/kg(5 days) was determined and tumor volume at day 7 was reported. The class given is functional. The gist of the method:
as §3

Data set [21] has as its system Mus musculus. As to the kind of experiment: Antitumor activity against E0771 mammary adenocarcinoma in mice at 24 mg/kg(5 days) was determined and tumor volume at day 14 was reported. The class given is functional. The gist of the method: as §3
The subject of data set [22] is Mus musculus. As to the kind of experiment: Antitumor activity against E0771 mammary adenocarcinoma in mice at 12 mg/kg(5 days) was determined and […] at day 7 was reported. The class given is functional.
Data set [23] deals with Mus musculus. As to the kind of experiment: Antitumor activity against E0771 mammary adenocarcinoma in mice at 12 mg/kg (5 days) was determined and […] at day 10 was reported. It counts as functional. The gist of the method:
as §1

Data set [24] deals with Mus musculus. As to the kind of experiment: Antitumor activity against E0771 mammary adenocarcinoma in mice at 24 mg/kg(5 days) was determined and […] at day 10 was reported. The class given is functional.
Data set [25] has as its system Mus musculus. As to the kind of experiment: Antitumor activity against E0771 mammary adenocarcinoma in mice at 12 mg/kg (5 days) was determined and […] at day 14 was reported. The class given is functional.
Another data set relates to CCRF-CEM. As to the kind of experiment: Percent inhibition of Folyl-polyglutamate synthase from CCRF-CEM cells. The class given is cell-based. The note with it: Homo sapiens, dose or concentration not given here. Details: concentration or dose not given beside the values. The gist of the method: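 FPGS was partially purified from CCRF-CEM cells by (NH₄)₂SO₄ fractionation and gel sieving, with no detectable γ-glutamyl hydrolase. Product was separated on DEAE-cellulose. Percent inhibition is reported.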

In data set [26] the test system is CCRF S-180. As to the kind of experiment: Tested for the ability to inhibit growth in vitro against S180. The class given is functional, cell-based. The note with it: Mus musculus.
A short description of data set [27]: Activity relative to saturating aminopterine at 100 uM against CCRF-CEM Folyl-polyglutamate synthetase. The class given is ADME. The note with it: human. An outline of the steps:
as §2

Data set [28] relates to Mus musculus. As to the kind of experiment: Antitumor activity against E0771 mammary adenocarcinoma in mice at 24 mg/kg(5 days) was determined and tumor volume at day 7 was reported. The class given is functional. The gist of the method: as §3
Data set [29] deals with Mus musculus. As to the kind of experiment: Antitumor activity against E0771 mammary adenocarcinoma in mice at 24 mg/kg(5 days) was determined and […] at day 7 was reported. The class given is functional. The gist of the method: as §1
For data set [30], the system named is Mus musculus. As to the kind of experiment: Antitumor activity against E0771 mammary adenocarcinoma in mice at 12 mg/kg(5 days) was determined and tumor volume at day 14 was reported. The class given is functional. The gist of the method:
as §3

Data set [31] has as its system Mus musculus. As to the kind of experiment: Antitumor activity against E0771 mammary adenocarcinoma in mice at 12 mg/kg(5 days) was determined and tumor volume at day 10 was reported. It counts as functional. An outline of the steps:
as §3

Consider `CN(Cc1cnc2nc(N)nc(N)c2n1)c1ccc(C(=O)N[C@@H](CCC(=O)O)C(=O)O)cc1` [METHOTREXATE], for which the T/C came out at 30% with Mus musculus [1]; 49% with Mus musculus [3]; 100% in the data set with Mus musculus [5]; 81% with Mus musculus [7]; 83% with Mus musculus [11]; 31% in the data set on Mus musculus [14]. Besides, the IC50 in the data set on L1210 [2] stood at 9 nM; with HL-60 it was 8.1 nM; with CCRF S-180 [16], 10 nM. Besides, the Tumor volume with Mus musculus [4] is given as 540 mm**3; in the data set with Mus musculus [8] it was 624 mm**3; in the data set with Mus musculus [9] it was 180 mm**3; in the data set with Mus musculus [10], 187 mm**3; with Mus musculus [12], 108 mm**3; with Mus musculus [15], 1437 mm**3. The Km in [6] came to 42 µM. This compound also registered a Ki in the data set on L1210 [13] of 3930 nM. The same compound came in with a Specific activity (pM hr-1 (mg of protein)-1) in [17] of 0.38.
Take `Cc1c(CN(C)c2ccc(C(=O)NC(CCC(=O)O)C(=O)O)c3ccccc23)cnc2nc(N)nc(N)c12` (configuration not stated): the Tumor volume with Mus musculus [18] worked out at 119 mm**3; in the data set with Mus musculus [20] it was 108 mm**3; in the data set on Mus musculus [21] it was 493 mm**3; with Mus musculus [28], 87 mm**3; with Mus musculus [30], 1048 mm**3; with Mus musculus [31], 333 mm**3. The Ki at Dihydrofolate reductase came to 0.00484 nM; in the data set on L1210 [13] it was 660 nM. The T/C with Mus musculus [19] is recorded as 28%; with Mus musculus [22], 49%; in the data set on Mus musculus [23], 53%; in the data set on Mus musculus [24], 19%; in the data set on Mus musculus [25], 60%; with Mus musculus [29], 39%. The IC50 in the data set with L1210 [2] is 2.4 nM; in the data set with HL-60 it was 0.56 nM; in the data set with CCRF S-180 [26] it was 2.6 nM. The same compound had an inhibition in the data set on CCRF-CEM of 10%. The “Relative Vmax” value in data set [27] is given as 0.04.
